Experimental data collected from several papers.
Compare with care: the assays were run in different laboratories.
Target: Insulin receptor-related protein (INSRR, Homo sapiens, UniProt P14616)

N[C@H]1CCN(c2nccc(-c3cnn4ncccc34)n2)C1  remaining binding (binding; 1 µM): 97%
C[C@@]1(Cc2ccc(C#N)cc2)C(=O)N(c2cc(Cl)cc(Cl)c2)c2ncc(C(=O)NC3(c4nc(C5CCC5)no4)CC3)n21  remaining binding (cell-free assay, competition with immobilised ligand; 1 µM): 100%
COc1ccnn2ncc(-c3ccnc(N(C)C)n3)c12  remaining binding (binding; 1 µM): 99%
CNC(=O)Nc1ccc2c(c1)CC[C@@]21OC(=O)N(CC(=O)N(Cc2ccc(F)cc2)[C@@H](C)C(F)(F)F)C1=O  remaining binding (cell-free assay, competition with immobilised ligand; 1 µM): 96%
CCN1CCN(Cc2ccc(C(=O)Nc3ccc(C)c(Oc4ccc5c(c4)CC(=O)N5)c3)cc2C(F)(F)F)CC1  remaining binding (binding, competition with immobilised ligand; 1 µM): 93%
CC1CCCN1c1nccc(-c2cnn3ncccc23)n1 (stereo not shown)  remaining binding (binding; 1 µM): 100%
CN(C)C(=O)Cn1cc(-c2nc(C3(c4ccc(-c5cnc(N)nc5)cc4)CC3)no2)cn1  remaining binding (cell-free assay, competition with immobilised ligand; 1 µM): 100%
C[C@@H](c1ccc(-n2cnc3c(N)ncnc32)cc1)N1CCc2nn(C)c(Cc3ccccc3)c2C1=O  remaining binding (binding, competition with immobilised ligand; 0.1 µM): 91%
C[C@@H]1CN(c2cc(-c3nn(C)c4ccc(OC5(C)CC5)cc34)ncn2)C[C@H](C)O1  remaining binding (cell-free assay, competition with immobilised ligand; 1 µM): 91%
Cc1cnc(Nc2ccc(C(=O)N3CCC(N4CCCC4)CC3)cc2)nc1-c1cc2ccccc2s1  remaining binding (binding, competition with immobilised ligand; 1 µM): 44%
c1cnn2ncc(-c3ccnc(N4CCC45COC5)n3)c2c1  remaining binding (binding; 1 µM): 93%
O=C(NCCCN1CCOCC1)c1ccc(Nc2nccc(-c3cc4ccccc4s3)n2)cc1  remaining binding (binding, competition with immobilised ligand; 1 µM): 100%
COc1cc(-c2cn(C3CCc4ccccc4N(CC(F)(F)F)C3=O)nn2)ccc1-n1ccc(C)n1 (stereo not shown)  remaining binding (cell-free assay, competition with immobilised ligand; 1 µM): 100%
O=C(Nc1c[nH]nc1C(=O)NC1CCNCC1)c1cc(F)cc(F)c1  remaining binding (binding, competition with immobilised ligand; 1 µM): 92%
CN(C)c1nccc(-c2cnn3ncccc23)n1  remaining binding (binding; 1 µM): 92%
CNC(=O)[C@@H]1CC[C@@H](n2c(-c3ccc4cnccc4c3)nc3ccc(C(=O)NCc4cccc(C(N)=O)c4)cc32)C1  remaining binding (binding, competition with immobilised ligand; 1 µM): 92%
CCC(=O)N[C@H]1CC[C@@H](C(=O)N(C)c2ccc(-c3nc4ccccc4o3)cc2)C1  remaining binding (cell-free assay, competition with immobilised ligand; 1 µM): 100%
CN(CCCC(F)(F)F)c1nccc(-c2cnn3ncccc23)n1  remaining binding (binding; 1 µM): 100%
O=C(c1ccc(Nc2ncc(Cl)c(-c3ccc(Cl)s3)n2)cc1)N1CCC(N2CCCC2)CC1  remaining binding (binding, competition with immobilised ligand; 1 µM): 23%
COc1ncc2cc3ccccc3nc2c1C#N  remaining binding (cell-free assay, competition with immobilised ligand; 5 µM): 100%
O=C(NCCCC1CCCCC1)c1ccc(CNC(=O)c2cnn(-c3ccccc3)c2C(F)(F)F)cc1  remaining binding (cell-free assay, competition with immobilised ligand; 0.1 µM): 100%
CN(C)c1nccc(-c2cnc3ncccn23)n1  remaining binding (binding; 1 µM): 82%
